Source: ChEMBL document CHEMBL4732059, “Structure-guided modification of isoxazole-type FXR agonists: Identification of a potent and orally bioavailable FXR modulator” (Eur J Med Chem, 2021)
Calls of active or inactive are those of the source. The calls are words filed in the database; no cut-off is given here.

Columns and labels:
HepG2 [1] = experiment: Cytotoxicity against human HepG2 cells assessed as cell viability upto 40 uM after 48 hrs by MTT assay; assay type: cell-based; details: hepg2, 48 h
Procedure, shortened: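 HepG2 cells in DMEM/10% FBS seeded at 1×10⁵/mL and grown 24 h, then exposed to 0.1, 1, 10, 40 and 80 µM for 48 h. MTT (5 mg/mL stock) added for 4 h at 37 °C in the dark, formazan dissolved in DMSO, absorbance read at 490 nm; mean ± SD, n = 3.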

HepG2 [2] = experiment: Upregulation of FXR level in human HepG2 cells at 1 to 10 uM for 16 hrs by Western blot analysis; assay type: functional, cell-based; details: dose 1-10 µM
Procedure, shortened: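 HepG2 cells treated for 16 h, washed, lysed on ice and centrifuged; protein quantified by BCA. Equal protein run on 12% SDS-PAGE and transferred to PVDF. Probed overnight at 4 °C with anti-FXR, […], anti-CYP7A1 or anti-BSEP antibody, then HRP secondary 1 h at 37 °C; ECL detection.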

[3] = Half life in C57BL/6J mouse at 20 mg/kg, po measured upto 24 hrs by LC-MS analysis; assay type: ADME, organism-based; details: in vivo
Procedure, shortened: (§1)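 Male C57BL/6J mice (22–24 g, n = 5), single oral dose 20 mg/kg in 0.5% CMC-Na PBS. Plasma sampled at 0.25, 0.5, 1, 2, 4, 8, 12 and 24 h, centrifuged, and supernatant analysed by LC-MS/MS in positive ion mode. Parameters from noncompartmental analysis; mean ± SD, n = 5.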

[4] = Tmax in C57BL/6J mouse at 20 mg/kg, po measured upto 24 hrs by LC-MS analysis; assay type: ADME, organism-based; details: in vivo; procedure, shortened: as §1
[5] = Cmax in C57BL/6J mouse at 20 mg/kg, po measured upto 24 hrs by LC-MS analysis; assay type: ADME, organism-based; set-up: route oral, dose 20 mg/kg, time <=24; details: in vivo; procedure, shortened: as §1
[6] = AUC (0 to t) in C57BL/6J mouse at 20 mg/kg, po measured upto 24 hrs by LC-MS analysis; assay type: ADME, organism-based; set-up: route oral, dose 20 mg/kg, time <=24; details: in vivo; procedure, shortened: as §1
[7] = molecular target: T1, Bile acid receptor (Homo sapiens) (UniProt Q96RI1); experiment: Agonist activity at human FXR in HepG2 cells assessed as nuclear translocation at 1 uM for 16 hrs by immunofluorescence analysis; assay type: cell-based; details: filed as agonist
T1 sequence (whole entry): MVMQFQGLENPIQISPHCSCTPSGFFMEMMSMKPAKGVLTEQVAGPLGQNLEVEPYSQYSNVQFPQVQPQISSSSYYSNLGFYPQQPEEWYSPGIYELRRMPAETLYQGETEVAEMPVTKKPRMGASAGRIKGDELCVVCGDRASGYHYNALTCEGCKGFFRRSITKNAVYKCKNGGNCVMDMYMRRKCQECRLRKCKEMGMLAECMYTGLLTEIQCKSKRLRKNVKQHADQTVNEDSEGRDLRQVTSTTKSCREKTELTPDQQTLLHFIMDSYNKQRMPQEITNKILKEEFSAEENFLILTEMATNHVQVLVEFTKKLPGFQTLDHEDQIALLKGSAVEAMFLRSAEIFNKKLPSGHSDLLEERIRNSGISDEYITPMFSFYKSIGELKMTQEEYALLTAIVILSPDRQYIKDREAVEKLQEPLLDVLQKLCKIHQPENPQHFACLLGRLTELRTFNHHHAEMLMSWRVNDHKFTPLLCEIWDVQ

half-life [3] [h]	Tmax [4] [h]	Cmax [5] [ng/mL]	AUC(0-t) at 24 h [6] [ng·h/mL]	Activity [7]	SMILES	Activity (HepG2 [1])	Activity (HepG2 [2])
10.6	4.8	2350	36100		O=C(O)c1cccc(NC(=O)N2CCC(OCc3c(-c4ccccc4OC(F)(F)F)noc3C3CC3)CC2)c1	Non-Toxic	Active
				Active	CC(C)c1onc(-c2c(Cl)cccc2Cl)c1COc1ccc(/C=C/c2cccc(C(=O)O)c2)c(Cl)c1	Non-Toxic	
